Activity calls are given as the source filed them. The calls are words filed in the database; no cut-off is given here.
Tests used:
[1] = system: Mus musculus; assay: (§1) Nephrotoxicity in Balb/c mouse infected with Trypanosoma cruzi MHOM/Pe/2011/Arequipa DTU 5 trypamastigotes assessed as change in uric acid level in serum at 100 mg/kg, po once daily for 5 consecutive days starting from day 10 post infection measured on day 127 post infection by biochemical analysis relative to control; type: toxicity, organism-based; conditions: in vivo
[2] = system: Trypanosoma cruzi; assay: Antitrypanosomal activity against Trypanosoma cruzi MHOM/Pe/2011/Arequipa DTU 5 epimastigotes assessed as effect on parasite glycolytic pathway by measuring increase in succinate excretion at IC25 after 72 hrs by 1H NMR method relative to control; type: functional
Summary of the method: (§2)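 Arequipa epimastigotes exposed at IC25 for 72 h alongside an untreated control. Excreted catabolites were analysed by 1H NMR, and each peak is reported as % variation versus the control. Three separate determinations.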

[3] = system: Mus musculus; assay: as §1, with “as decrease” for “as change”, “day 75” for “day 10”, “day 81” for “day 127”; type: toxicity, organism-based; parameters: scale not given: the % may be the effect or the level left; conditions: in vivo
[4] = system: Mus musculus; assay: (§3) Hepatotoxicity in Balb/c mouse infected with Trypanosoma cruzi MHOM/Pe/2011/Arequipa DTU 5 trypamastigotes assessed as decrease in ratio of serum AST to GOT level at 100 mg/kg, po once daily for 5 consecutive days starting from day 75 post infection measured on day 81 post infection by biochemical analysis relative to control; type: toxicity, organism-based; parameters: scale not given: the % may be the effect or the level left; conditions: in vivo
[5] = system: Mus musculus; assay: as §3, with “127” for “81”; type: toxicity, organism-based; parameters: scale not given: the % may be the effect or the level left; conditions: in vivo
[6] = system: Mus musculus; assay: as §1, with “decrease” for “change”, “16” for “127”; type: toxicity, organism-based; parameters: scale not given: the % may be the effect or the level left; conditions: in vivo
[7] = system: Mus musculus; assay: as §3, with “Nephrotoxicity” for “Hepatotoxicity”, “urea level in” for “ratio of”, “serum” for “serum AST to GOT level”; type: toxicity, organism-based; parameters: scale not given: the % may be the effect or the level left; conditions: in vivo
[8] = system: Mus musculus; assay: as §1, with “day 75” for “day 10”; type: toxicity, organism-based; conditions: in vivo
[9] = system: Mus musculus; assay: as §3, with “total bilirubin” for “ratio of serum AST to GOT”, “10” for “75”, “16” for “81”; type: toxicity, organism-based; parameters: scale not given: the % may be the effect or the level left; conditions: in vivo
[10] = system: Mus musculus; assay: as §3, with “alkaline phosphatase” for “ratio of serum AST to GOT”, “10” for “75”, “16” for “81”; type: toxicity, organism-based; parameters: scale not given: the % may be the effect or the level left; conditions: in vivo
[11] = system: Mus musculus; assay: as §3, with “total bilirubin” for “ratio of serum AST to GOT”; type: toxicity, organism-based; parameters: scale not given: the % may be the effect or the level left; conditions: in vivo
[12] = system: Trypanosoma cruzi; assay: Antitrypanosomal activity against Trypanosoma cruzi MHOM/Pe/2011/Arequipa DTU 5 epimastigotes assessed as effect on parasite glycolytic pathway by measuring ethanol excretion at IC25 after 72 hrs by 1H NMR method; type: functional, organism-based; summary of the method: as §2
[13] = system: Trypanosoma cruzi; assay: Antitrypanosomal activity against Trypanosoma cruzi MHOM/Pe/2011/Arequipa DTU 5 epimastigotes assessed as effect on parasite glycolytic pathway by measuring acetate excretion at IC25 after 72 hrs by 1H NMR method; type: functional, organism-based; summary of the method: as §2
[14] = system: Mus musculus; assay: as §3, with “ALT” for “AST”, “GPT” for “GOT”, “127” for “81”; type: toxicity, organism-based; parameters: scale not given: the % may be the effect or the level left; conditions: in vivo
[15] = system: Mus musculus; assay: as §3, with “10” for “75”, “16” for “81”; type: toxicity, organism-based; parameters: scale not given: the % may be the effect or the level left; conditions: in vivo
[16] = system: Mus musculus; assay: as §1, with “urea” for “uric acid”; type: toxicity, organism-based; conditions: in vivo
[17] = system: Trypanosoma cruzi; assay: Antitrypanosomal activity against Trypanosoma cruzi MHOM/Pe/2011/Arequipa DTU 5 epimastigotes assessed as effect on parasite glycolytic pathway by measuring D-lactate excretion at IC25 after 72 hrs by 1H NMR method; type: functional, organism-based; summary of the method: as §2
[18] = system: Mus musculus; assay: as §3, with “ALT” for “AST”, “GPT” for “GOT”, “10” for “75”, “16” for “81”; type: toxicity, organism-based; parameters: scale not given: the % may be the effect or the level left; conditions: in vivo
[19] = system: Mus musculus; assay: as §3, with “10” for “75”, “127” for “81”; type: toxicity, organism-based; parameters: scale not given: the % may be the effect or the level left; conditions: in vivo
[20] = system: Mus musculus; assay: as §1, with “decrease” for “change”, “urea” for “uric acid”, “16” for “127”; type: toxicity, organism-based; parameters: scale not given: the % may be the effect or the level left; conditions: in vivo
[21] = system: Trypanosoma cruzi; assay: Antitrypanosomal activity against Trypanosoma cruzi MHOM/Pe/2011/Arequipa DTU 5 epimastigotes assessed as effect on parasite glycolytic pathway by measuring L-alanine excretion at IC25 after 72 hrs by 1H NMR method; type: functional, organism-based; summary of the method: as §2
[22] = system: Trypanosoma cruzi; assay: Antitrypanosomal activity against Trypanosoma cruzi MHOM/Pe/2011/Arequipa DTU 5 epimastigotes assessed as effect on parasite glycolytic pathway by measuring decrease in succinate excretion at IC25 after 72 hrs by 1H NMR method; type: functional, organism-based; summary of the method: as §2
[23] = system: Trypanosoma cruzi; assay: Antitrypanosomal activity against Trypanosoma cruzi MHOM/Pe/2011/Arequipa DTU 5 trypamastigotes infected in Balb/c mouse assessed as reduction in parasitaemia reactivation at 100 mg/kg, po pretreated once daily for 5 consecutive days starting from day 75 post infection followed by cyclophosphamide-induced immunosuppression on day 100 post infection every 4 days for a maximum of 3 doses measured up to 1 week post immunosuppression by Neubauer chamber method; type: functional, organism-based
[24] = system: Mus musculus; assay: as §1, with “Cardiotoxicity” for “Nephrotoxicity”, “serum LDH” for “uric acid”, “level” for “level in serum”, “16” for “127”; type: toxicity, organism-based; conditions: in vivo
[25] = system: Mus musculus; assay: as §1, with “Hepatotoxicity” for “Nephrotoxicity”, “increase” for “change”, “total bilirubin” for “uric acid”, “level” for “level in serum”, “20” for “100”; type: toxicity, organism-based; conditions: in vivo
[26] = system: Mus musculus; assay: as §3, with “increase” for “decrease”, “alkaline phosphatase” for “ratio of serum AST to GOT”, “20” for “100”, “127” for “81”; type: toxicity, organism-based; conditions: in vivo
[27] = system: Trypanosoma cruzi; assay: Antitrypanosomal activity against Trypanosoma cruzi MHOM/Pe/2011/Arequipa DTU 5 trypamastigotes infected in Balb/c mouse assessed as reduction in parasitaemia level at 20 mg/kg, po once daily for 5 consecutive days starting from day 10 post infection measured on day 23 post infection by Neubauer chamber method relative to control; type: functional; parameters: scale not given: the % may be the effect or the level left
Summary of the method: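 Six female BALB/c mice per group, infected i.p. with 5 x 10^5 Arequipa bloodstream trypomastigotes in PBS. Oral dosing once daily for 5 days from day 10 pi, 20 mg·kg-1 per day in aqueous 5 % DMSO/0.5 % HPMC, vehicle to controls. Blood trypomastigotes counted in a Neubauer chamber (parasites·mL-1); means ± SD.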

[28] = system: Mus musculus; assay: as §3, with “increase” for “decrease”, “10” for “75”, “16” for “81”; type: toxicity, organism-based; conditions: in vivo

Structure (SMILES)	Activity [1] [%]	Activity [2] [%]	Activity [3]	Activity [4]	Activity [5]	Activity [6]	Activity [7]	Activity [8] [%]	Activity [9]	Activity [10]	Activity [11]	Activity [12]	Activity [13]	Activity [14]	Activity [15]	Activity [16] [%]	Activity [17]	Activity [18]	Activity [19]	Activity [20]	also measured
COc1ccc(C(=O)CCN2CCN(c3ccc(Cl)cc3)CC2)cc1	< 10	200	<= 30%	<= 20%	<= 20%	<= 30%	<= 30%	< 10	<= 10%	<= 10%	<= 20%	inactive	inactive	<= 10%	<= 20%	< 10	inactive	<= 20%	<= 10%	<= 30%	Activity [21]: inactive
COc1ccc(C(=O)CCN2CCN(c3ccc(F)cc3)CC2)cc1	–	–	–	<= 10%	<= 20%	–	–	< 10	<= 10%	<= 20%	<= 10%	–	–	<= 10%	<= 30%	–	–	<= 30%	<= 10%	–	Activity [22]: Active; Activity [23]: Active; Activity [24]: < 10%
O=C(Cn1ccnc1[N+](=O)[O-])NCc1ccccc1 [BENZNIDAZOLE]	–	–	–	–	–	–	–	–	–	–	–	–	–	–	–	–	–	–	–	–	Activity [25]: <= 10%; Activity [26]: <= 20%; Activity [27]: 70%
COc1ccc(C(=O)CCN2CCN(c3ccc([N+](=O)[O-])cc3)CC2)cc1	< 10	>20	<= 30%	–	–	<= 20%	<= 10%	–	–	–	–	inactive	inactive	–	–	< 10	inactive	–	–	<= 20%	Activity [28]: > 40%; Activity [23]: Active; Activity [21]: inactive; Activity [24]: < 10%

— ChEMBL document CHEMBL4118256, “Second Generation of Mannich Base-Type Derivatives with in Vivo Activity against Trypanosoma cruzi” (J Med Chem, 2018)
